According to ChEMBL document CHEMBL2010769, “Synthesis and antiviral activity of 6-deoxycyclopropavir, a new prodrug of cyclopropavir” (Bioorg Med Chem, 2012):

Legend:
Murid betaherpesvirus 1 [1] = assay: Antiviral activity against MCMV infected in BALB/c mouse assessed as decrease in virus-induced mortality at 50 mg/kg, po qd for 5 days administered 24 hrs after viral infection (reference value: 67%); assay type: functional; parameters: scale not given: the % may be the effect or the level left
Procedure, shortened: (§1)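 Female BALB/c mice (3 weeks, 15/group) were inoculated ip with MCMV Smith at about LD90. Oral dosing of 0.2 mL in 0.4% CMC ran once daily for 5 days, starting 24 or 48 h post-inoculation. Mice were observed daily for 21 days. Mortality was compared with CMC placebo by Fisher's exact test.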

Murid betaherpesvirus 1 [2] = assay: Antiviral activity against MCMV infected in BALB/c mouse assessed as decrease in virus-induced mortality at 16.7 mg/kg, po qd for 5 days administered 24 hrs after viral infection (reference value: 67%); assay type: functional; parameters: scale not given: the % may be the effect or the level left; procedure, shortened: as §1
Murid betaherpesvirus 1 [3] = assay: Antiviral activity against MCMV infected in BALB/c mouse assessed as decrease in virus-induced mortality at 5.6 mg/kg, po qd for 5 days administered 24 hrs after viral infection (reference value: 67%); assay type: functional; parameters: scale not given: the % may be the effect or the level left; procedure, shortened: as §1
Murid betaherpesvirus 1 [4] = assay: Antiviral activity against MCMV infected in BALB/c mouse assessed as decrease in virus-induced mortality at 50 mg/kg, po qd for 5 days administered 48 hrs after viral infection (reference value: 100%); assay type: functional; parameters: scale not given: the % may be the effect or the level left; procedure, shortened: as §1
Murid betaherpesvirus 1 [5] = assay: Antiviral activity against MCMV infected in BALB/c mouse assessed as decrease in virus-induced mortality at 16.7 mg/kg, po qd for 5 days administered 48 hrs after viral infection (reference value: 100%); assay type: functional; parameters: scale not given: the % may be the effect or the level left; procedure, shortened: as §1
Murid betaherpesvirus 1 [6] = assay: Antiviral activity against MCMV infected in BALB/c mouse assessed as decrease in virus-induced mortality at 5.6 mg/kg, po qd for 5 days administered 48 hrs after viral infection (reference value: 100%); assay type: functional; parameters: scale not given: the % may be the effect or the level left; procedure, shortened: as §1
Murid betaherpesvirus 1 [7] = assay: Antiviral activity against MCMV infected in BALB/c mouse assessed as decrease in virus-induced mean day of death at 50 mg/kg, po qd for 5 days administered 24 hrs after viral infection (reference value: 4.9 +/- 0.7 days); assay type: functional
Murid betaherpesvirus 1 [8] = assay: Antiviral activity against MCMV infected in BALB/c mouse assessed as decrease in virus-induced mean day of death at 16.7 mg/kg, po qd for 5 days administered 24 hrs after viral infection (reference value: 4.9 +/- 0.7 days); assay type: functional
Murid betaherpesvirus 1 [9] = assay: Antiviral activity against MCMV infected in BALB/c mouse assessed as decrease in virus-induced mean day of death at 5.6 mg/kg, po qd for 5 days administered 24 hrs after viral infection (reference value: 4.9 +/- 0.7 days); assay type: functional
Murid betaherpesvirus 1 [10] = assay: Antiviral activity against MCMV infected in BALB/c mouse assessed as decrease in virus-induced mean day of death at 50 mg/kg, po qd for 5 days administered 48 hrs after viral infection (reference value: 5.1 +/- 0.9 days); assay type: functional
Murid betaherpesvirus 1 [11] = assay: Antiviral activity against MCMV infected in BALB/c mouse assessed as decrease in virus-induced mean day of death at 16.7 mg/kg, po qd for 5 days administered 48 hrs after viral infection (reference value: 5.1 +/- 0.9 days); assay type: functional
Murid betaherpesvirus 1 [12] = assay: Antiviral activity against MCMV infected in BALB/c mouse assessed as decrease in virus-induced mean day of death at 5.6 mg/kg, po qd for 5 days administered 48 hrs after viral infection (reference value: 5.1 +/- 0.9 days); assay type: functional
Human betaherpesvirus 5 [13] = assay: Antiviral activity against HCMV Toledo infected in human thymus/liver tissue xenografted in SCID mouse assessed as mean log10 genome equivalents/animal at 20 mg/kg, po qd for 14 days by RT-PCR analysis (reference value: 3.50 +/- 0.878); assay type: functional, strain Toledo
Human betaherpesvirus 5 [14] = assay: Antiviral activity against HCMV Toledo infected in human thymus/liver tissue xenografted in SCID mouse assessed as mean log10 genome equivalents/animal at 20 mg/kg, po qd for 21 days by RT-PCR analysis (reference value: 3.82 +/- 1.24); assay type: functional, strain Toledo
Human betaherpesvirus 5 [15] = assay: Antiviral activity against HCMV Toledo infected in human thymus/liver tissue xenografted in SCID mouse assessed as mean log10 genome equivalents/animal at 20 mg/kg, po qd for 28 days by RT-PCR analysis (reference value: 3.73 +/- 0.784); assay type: functional, strain Toledo
Human betaherpesvirus 5 [16] = assay: Antiviral activity against HCMV Toledo infected in human thymus/liver tissue xenografted in SCID mouse assessed as mean log10 genome equivalents/animal at 20 mg/kg, po qd for 28 days measured on day 35 by RT-PCR analysis (reference value: 3.28 +/- 1.422); assay type: functional, strain Toledo
Human betaherpesvirus 5 [17] = assay: Antiviral activity against HCMV Toledo infected in human thymus/liver tissue xenografted in SCID mouse assessed as decrease in viral infection at 20 mg/kg, po qd for 14 days by RT-PCR analysis (reference value: 92%); assay type: functional, strain Toledo; parameters: scale not given: the % may be the effect or the level left
Human betaherpesvirus 5 [18] = assay: Antiviral activity against HCMV Toledo infected in human thymus/liver tissue xenografted in SCID mouse assessed as decrease in viral infection at 20 mg/kg, po qd for 21 days by RT-PCR analysis (reference value: 92%); assay type: functional, strain Toledo; parameters: scale not given: the % may be the effect or the level left
Human betaherpesvirus 5 [19] = assay: Antiviral activity against HCMV Toledo infected in human thymus/liver tissue xenografted in SCID mouse assessed as decrease in viral infection at 20 mg/kg, po qd for 28 days by RT-PCR analysis (reference value: 92%); assay type: functional, strain Toledo; parameters: scale not given: the % may be the effect or the level left
Human betaherpesvirus 5 [20] = assay: Antiviral activity against HCMV Toledo infected in human thymus/liver tissue xenografted in SCID mouse assessed as decrease in viral infection at 20 mg/kg, po qd for 28 days measured on day 35 by RT-PCR analysis (reference value: 67%); assay type: functional, strain Toledo; parameters: scale not given: the % may be the effect or the level left
Murid betaherpesvirus 1 [21] = assay: Antiviral activity against MCMV infected in SCID mouse assessed as log10 reduction in viral titer in liver at 10 mg/kg, po relative to control; assay type: functional
Murid betaherpesvirus 1 [22] = assay: Antiviral activity against MCMV infected in SCID mouse assessed as log10 reduction in viral titer in lung at 10 mg/kg, po relative to control; assay type: functional
Murid betaherpesvirus 1 [23] = assay: Antiviral activity against MCMV infected in SCID mouse assessed as log10 reduction in viral titer in spleen at 10 mg/kg, po relative to control; assay type: functional
Murid betaherpesvirus 1 [24] = assay: Antiviral activity against MCMV infected in SCID mouse assessed as log10 reduction in viral titer in kidney at 10 mg/kg, po relative to control; assay type: functional

Question: Which results are given for Nc1nc2c(ncn2COC(CO)CO)c(=O)[nH]1 [GANCICLOVIR]?
Answer: Activity (Murid betaherpesvirus 1 [1]): 7%; Activity (Murid betaherpesvirus 1 [2]): 20%; Activity (Murid betaherpesvirus 1 [3]): 87%; Activity (Murid betaherpesvirus 1 [4]): 20%; Activity (Murid betaherpesvirus 1 [5]): 53%; Activity (Murid betaherpesvirus 1 [6]): 93%; Activity (Murid betaherpesvirus 1 [7]): 6 days; Activity (Murid betaherpesvirus 1 [8]): 6.3 days; Activity (Murid betaherpesvirus 1 [9]): 6.8 days; Activity (Murid betaherpesvirus 1 [10]): 5.7 days; Activity (Murid betaherpesvirus 1 [11]): 7.3 days; Activity (Murid betaherpesvirus 1 [12]): 6.4 days

Question: How did the Activity (Human betaherpesvirus 5 [13]) turn out when Nc1ccn(C[C@@H](CO)OCP(=O)(O)O)c(=O)n1.O.O [CIDOFOVIR] was run?
Answer: 2.47

Question: What about the Activity (Human betaherpesvirus 5 [14]) of the same compound?
Answer: 2.83

Question: What about the Activity (Human betaherpesvirus 5 [15]) of the same compound?
Answer: 2.08

Question: What about the Activity (Human betaherpesvirus 5 [16]) of the same compound?
Answer: 1.59

Question: What about the Activity (Human betaherpesvirus 5 [17]) of the same compound?
Answer: 82%

Question: And the Activity (Human betaherpesvirus 5 [18])?
Answer: 100%

Question: And the Activity (Human betaherpesvirus 5 [19])?
Answer: 50%

Question: What about the Activity (Human betaherpesvirus 5 [20]) of the same compound?
Answer: 0%

Question: For Nc1nc2c(ncn2/C=C2/CC2(CO)CO)c(=O)[nH]1 [FILOCICLOVIR], which FC (Murid betaherpesvirus 1 [21]) is on record?
Answer: 2

Question: And the FC (Murid betaherpesvirus 1 [22])?
Answer: 2

Question: What about the FC (Murid betaherpesvirus 1 [23]) of the same compound?
Answer: 2

Question: What about the FC (Murid betaherpesvirus 1 [24]) of the same compound?
Answer: 2
